# Data as given in article PMC9289877 (Journal of Medicinal Chemistry, 2022).
# *1 amine or outer side, *2 acyl side, *3 side chain or, on linkers, in order; H or OH if unused. Where a SMILES comes first, the peptide text is derived from it. The star is where a group is joined. X4 = CC(ON(C(C)(C)C)C(C)(C)C)c1ccc(O*)cc1; Suc = O=C(CCC(=O)[*:2])[*:1]
# B1: eglin C: a potent HNE inhibitor (CIBA-GEIGY) (protein, UniProt P01051 1-70, looked up)
# Eglin C: TEFGSELKSFPEVVGKTVDQAREYFTLHYPQYDVYFLPEGSPVTLDLRYNRVRVFYNPGTNVVNHVPHVG
# Experiments:
# [1] = test system: U87 human glioblastoma cell line; assay: PrestoBlue viability test on U87 cells with or without HNE; assay type: cell-based; settings: 48 h
# Outline: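 U87 cells were seeded and cultured for 48 h, then switched to serum-free DMEM. Test compound (0–400 μM) and HNE 0.68 μM were added; where used, eglin C 10 μM was added before HNE. After 1 h, 10% serum was added and incubation continued for 24, 48 or 72 h. PrestoBlue reagent (1/10 volume) was added for 30 min at 37 °C, and fluorescence was read at ex 560/em 590 nm.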
# U87 cells = assay: RealTime-Glo Annexin V Apoptosis and Necrosis Assay in U87 cells; assay type: cell-based, human; settings: doxorubicin 2 μM
# Outline: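 U87 cells were kept in DMEM with 10% FBS at 37 °C and 5% CO2, seeded for 48 h, then exposed to doxorubicin 2 μM as the apoptosis control and followed up to 48 h. RealTime-Glo detection reagent was added to the live-cell medium. Annexin V binding was read by luminescence. Necrosis was read as fluorescence of a cell-impermeant DNA dye (ex 485/em 530 nm) after 60 min at 37 °C.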
# [2] = test system: caspase 3/7 activation in U87 cells; assay: Caspase-Glo 3/7 assay in U87 cells; assay type: cell-based, human; settings: doxorubicin 2 μM
# Outline: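 U87 human glioblastoma cells were grown in DMEM with 10% FBS at 37 °C and 5% CO2, then seeded and cultured for 48 h before treatment. Doxorubicin 2 μM served as the apoptosis control, and signals were followed over time up to 48 h. For Caspase-Glo 3/7, plate and reagent were equilibrated to room temperature, then reagent was added to the wells. After 15 min at room temperature, luminescence was read.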
molecule,measurement,setting,value
COc1cccc2c1C(=O)c1c(O)c3c(c(O)c1C2=O)C[C@@](O)(C(=O)CO)C[C@@H]3O[C@H]1C[C@H](N)[C@H](O)[C@H](C)O1 [doxorubicin],U87 population still viable,[1]; doxorubicin 2 μM,50%
same,DNA+ labeling (positive control),U87 cells,increases regularly until 48 h
same,annexin V labeling (positive control),U87 cells; timing similar to caspase (24 to 48 h),highly AV+
same,caspase activity (positive control),[2],increases between 24 and 48 h
"CC(NC(=O)CCC(=O)O)C(=O)NC(C)C(=O)N1CCCC1C(=O)NC(C(=O)Oc1ccc(C(C)ON(C(C)(C)C)C(C)(C)C)cc1)C(C)C (stereo not drawn) [suc-AAPV-phenol-DBNO, Acid 4-((1-((1-(2-((1-(4-(1-((di-tert-butylamino)oxy)ethyl)phenoxy)-3-methyl-1-oxobutan-2-yl)carbamoyl)pyrrolidin-1-yl)-1-oxopropan-2-yl)amino)-1-oxopropan-2-yl)amino)-4-oxobutanoic Acid] (Suc-AAPV-X4; configuration not given here)",effect on viability in the presence of HNE,"[1]; U87 cells, prodrug 0–400 μM, HNE 0.68 μM",does not have any measurable effect
B1,rescue of U87 cells from prodrug + HNE cytotoxicity by elastase inhibitor,"[1]; eglin C 10 μM added just before HNE 0.68 μM, four prodrugs",rescues the cells
